Converted amounts (≈) assume the structure as drawn.
Columns and labels:
Enterococcus faecium = experiment: In vitro antibacterial activity against gram-positive Enterococcus faecium ATCC 8043; type: functional; details: Enterococcus faecium, ATCC 8043; read-out: MIC
Outline: (§1)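 Agar dilution MIC determination following the National Committee for Clinical Laboratory Standards recommendations.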

Escherichia coli [1] = experiment: In vitro antibacterial activity against gram negative Escherichia coli KNK 437; type: functional; details: Escherichia coli; read-out: MIC; outline: as §1
Pseudomonas aeruginosa [2] = experiment: (§2) In vivo efficacy against Pseudomonas aeruginosa 5007 in mouse protection test after subcutaneous administration; type: functional; details: Pseudomonas aeruginosa, sc; read-out: ED50
Outline: (§3)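 Mouse protection model: mice infected intravenously with 100-fold LD50 of the organism. Compound given by subcutaneous injection or oral gavage at 1 and 5 h after infection, over a dose range. Deaths tracked for 7 days post-inoculation. ED50 is the dose giving 50% survival of treated mice over the trial.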

Staphylococcus aureus [3] = experiment: In vivo efficacy against Staphylococcus aureus NCTC 10649M in mouse protection test after p.o. administration.; type: functional; details: Staphylococcus aureus, po; read-out: ED50; outline: as §3
Staphylococcus aureus [4] = experiment: In vivo efficacy against Staphylococcus aureus NCTC 10649M in mouse; type: functional; details: Staphylococcus aureus; read-out: ED50; outline: as §3
Escherichia coli [5] = experiment: In vivo efficacy against Escherichia coli JUHL in mouse protection test after p.o. administration.; type: functional; details: Escherichia coli, po; read-out: ED50; outline: as §3
Escherichia coli [6] = experiment: In vivo efficacy against Escherichia coli JUHL in mouse protection test after subcutaneous administration; type: functional; details: Escherichia coli, sc; read-out: ED50; outline: as §3
Mus musculus [7] = experiment: (§4) In vivo efficacy against Pseudomonas aeruginosa 5007 in mouse protection test after administration by oral gavage; type: functional; outline: as §3
Pseudomonas aeruginosa [8] = experiment: In vitro antibacterial activity against Gram-negative Pseudomonas aeruginosa 5007; type: functional; details: Pseudomonas aeruginosa; read-out: MIC; outline: as §1
Pseudomonas aeruginosa [9] = experiment: In vitro antibacterial activity against gram negative P. aeruginosa DPHP 5263; type: functional; details: Pseudomonas aeruginosa, DPHP 5263; read-out: MIC; outline: as §1
Burkholderia cepacia [10] = experiment: In vitro antibacterial activity against gram negative Pseudomonas cepacia 2961; type: functional; details: Burkholderia cepacia; read-out: MIC; outline: as §1
Staphylococcus aureus [11] = experiment: In vitro antibacterial activity against gram-positive Staphylococcus aureus 1775; type: functional; details: Staphylococcus aureus; read-out: MIC; outline: as §1
Staphylococcus aureus [12] = experiment: In vitro antibacterial activity against gram-positive Staphylococcus aureus NCTC 10649M; type: functional; details: Staphylococcus aureus, NCTC 10649; read-out: MIC; outline: as §1
Streptococcus pyogenes = experiment: In vitro antibacterial activity against gram positive Streptococcus pyogenes 930; type: functional; details: Streptococcus pyogenes; read-out: MIC; outline: as §1
Mus musculus [13] = experiment: In vivo efficacy against Staphylococcus aureus NCTC 10649M in mouse protection test after subcutaneous administration.; type: functional; details: sc; outline: as §3
Streptococcus pneumoniae = experiment: In vivo efficacy against Streptococcus pneumoniae ATCC 6303 in mouse protection test after s.c. administration.; type: functional; details: Streptococcus pneumoniae, sc; read-out: ED50; outline: as §3
Mus musculus [14] = experiment: InIn vivo efficacy against Escherichia coli JUHL in mouse protection test after administration by oral gavage; type: functional; outline: as §3
Pseudomonas aeruginosa [15] = experiment: as §4; type: functional; details: Pseudomonas aeruginosa, po; read-out: ED50; outline: as §3
Mus musculus [16] = experiment: IIn vivo efficacy against Streptococcus pneumoniae ATCC 6303 in mouse protection test after administration by oral gavage; type: functional; outline: as §3
Mus musculus [17] = experiment: In vivo efficacy against Escherichia coli JUHL in mouse protection test after by oral gavage; type: functional; outline: as §3
Mus musculus [18] = experiment: In vivo efficacy against Pseudomonas aeruginosa 5007 in mouse protection test […]; type: functional; outline: as §3
Mus musculus [19] = experiment: In vivo efficacy against Streptococcus pneumoniae ATCC 6303 after subcutaneous administration; type: functional; details: sc; outline: as §3
Mus musculus [20] = experiment: In vivo efficacy against Streptococcus pneumoniae ATCC 6303 after administration by oral gavage; type: functional; outline: as §3
Mus musculus [21] = experiment: IIn vivo efficacy against Escherichia coli JUHL in mouse protection test after administration by oral gavage.; type: functional; outline: as §3
Mus musculus [22] = experiment: In vivo efficacy against Streptococcus pneumoniae ATCC 6303 in mouse protection test after administration by oral gavage.; type: functional; outline: as §3
Mus musculus [23] = experiment: In vivo efficacy against Escherichia coli JUHL in mouse protection test after administration by oral gavage.; type: functional; outline: as §3
Mus musculus [24] = experiment: In vivo efficacy against Staphylococcus aureus NCTC 10649M in mouse protection test after administration by oral gavage; type: functional
Mus musculus [25] = experiment: In vivo efficacy against Streptococcus pneumoniae ATCC 6303 in mouse protection test after administration by oral gavage; type: functional; outline: as §3
Mus musculus [26] = experiment: In vivo efficacy against Streptococcus pneumoniae ATCC 6303 in mouse protection test after subcutaneous administration; type: functional; details: sc; outline: as §3
Pseudomonas aeruginosa [27] = experiment: Not Plasmodium species; type: functional
Burkholderia cepacia [28] = experiment: In vitro antibacterial activity against Pseudomonas cepacia 2961 a ciprofloxacin resistant strain; type: functional
Outline: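 MIC by agar dilution following National Committee for Clinical Laboratory Standards recommendations. P. cepacia 2961 is a ciprofloxacin-resistant strain; S. pyogenes 930 is erythromycin-resistant.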

Burkholderia cepacia [29] = experiment: In vitro antibacterial activity against gram negative P. cepacia 2961
Mus musculus [30] = experiment: as §2; type: functional; details: sc; outline: as §3

Row | SMILES | MIC (Enterococcus faecium) | MIC (Escherichia coli [1]) | ED50 (Pseudomonas aeruginosa [2]) | ED50 (Staphylococcus aureus [3]) | ED50 (Staphylococcus aureus [4]) | ED50 (Escherichia coli [6]) | MIC (Pseudomonas aeruginosa [8]) | MIC (Pseudomonas aeruginosa [9]) | MIC (Burkholderia cepacia [10]) | MIC (Staphylococcus aureus [11]) | MIC (Staphylococcus aureus [12]) | MIC (Streptococcus pyogenes) | ED50 (Streptococcus pneumoniae) | other results
1 | CCCN[C@H]1CCN(c2c(F)cn3c(=O)c(C(=O)O)cc(C4CC4)c3c2C)C1 | 0.39 µg/mL (≈ 1.01 µM) | 0.2 µg/mL (≈ 0.516 µM) | > 8 mg/kg | 25.4 mg/kg | 4.3 mg/kg | 1.1 mg/kg | 1.56 µg/mL (≈ 4.03 µM) | 12.5 µg/mL (≈ 32.3 µM) | 3.1 µg/mL (≈ 8 µM) | 1.56 µg/mL (≈ 4.03 µM) | 0.1 µg/mL (≈ 0.258 µM) | 0.2 µg/mL (≈ 0.516 µM) | – | ED50 (Escherichia coli [5]): > 10 mg/kg; ED50 (Mus musculus [7]): > 50 mg/kg
2 | Cc1c(N2C[C@H]3CCN[C@H]3C2)c(F)cn2c(=O)c(C(=O)O)cc(C3CC3)c12 | 0.2 µg/mL (≈ 0.538 µM) | 0.39 µg/mL (≈ 1.05 µM) | 18 mg/kg | 5 mg/kg | – | 0.8 mg/kg | – | 0.62 µg/mL (≈ 1.67 µM) | 0.78 µg/mL (≈ 2.1 µM) | 6.2 µg/mL (≈ 16.7 µM) | 0.1 µg/mL (≈ 0.269 µM) | – | 2.3 mg/kg | ED50 (Mus musculus [13]): 1.5 mg/kg; ED50 (Mus musculus [14]): 10 mg/kg; ED50 (Pseudomonas aeruginosa [15]): > 50 mg/kg; ED50 (Mus musculus [16]): 11.2 mg/kg
3 | COCCN[C@H]1CCN(c2c(F)cn3c(=O)c(C(=O)O)cc(C4CC4)c3c2C)C1 | 0.39 µg/mL (≈ 0.967 µM) | 0.39 µg/mL (≈ 0.967 µM) | – | 18.1 mg/kg | 6.1 mg/kg | 2.5 mg/kg | 1.56 µg/mL (≈ 3.87 µM) | 12.5 µg/mL (≈ 31 µM) | 0.78 µg/mL (≈ 1.93 µM) | 1.56 µg/mL (≈ 3.87 µM) | 0.05 µg/mL (≈ 0.124 µM) | 0.39 µg/mL (≈ 0.967 µM) | – | ED50 (Mus musculus [17]): > 10 mg/kg
4 | Cc1c(N2CC[C@H](N)C2)c(F)cn2c(=O)c(C(=O)O)cc(C3CC3)c12 (stereo in doubt; 3i) [ABT-719] | 0.02 µg/mL (≈ 0.0579 µM) | 0.02 µg/mL (≈ 0.0579 µM) | 0.5 mg/kg | 3 mg/kg | 0.8 mg/kg | 0.3 mg/kg | – | – | 0.39 µg/mL (≈ 1.13 µM) | 0.78 µg/mL (≈ 2.26 µM) | 0.02 µg/mL (≈ 0.0579 µM) | – | – | ED50 (Mus musculus [18]): 2.9 mg/kg; ED50 (Mus musculus [19]): 2.6 mg/kg; ED50 (Mus musculus [20]): 10 mg/kg; ED50 (Mus musculus [21]): 8.3 mg/kg
5 | CCN[C@H]1CCN(c2c(F)cn3c(=O)c(C(=O)O)cc(C4CC4)c3c2C)C1 | 0.1 µg/mL (≈ 0.268 µM) | 0.2 µg/mL (≈ 0.536 µM) | > 8 mg/kg | 7.7 mg/kg | 1 mg/kg | 0.6 mg/kg | 0.39 µg/mL (≈ 1.04 µM) | 6.2 µg/mL (≈ 16.6 µM) | 3.1 µg/mL (≈ 8.3 µM) | 1.56 µg/mL (≈ 4.18 µM) | 0.05 µg/mL (≈ 0.134 µM) | 0.1 µg/mL (≈ 0.268 µM) | 2.9 mg/kg | ED50 (Mus musculus [22]): 7.9 mg/kg; ED50 (Mus musculus [23]): 3 mg/kg; ED50 (Mus musculus [7]): > 50 mg/kg
6 | O=C(O)c1cn(C2CC2)c2cc(N3CCNCC3)c(F)cc2c1=O [CIPROFLOXACIN] | 0.39 µg/mL (≈ 1.18 µM) | – | 2.4 mg/kg | – | 3.6 mg/kg | 0.2 mg/kg | – | – | 6.2 µg/mL (≈ 18.7 µM) | > 100 µg/mL | 0.39 µg/mL (≈ 1.18 µM) | – | – | ED50 (Mus musculus [24]): 25 mg/kg; ED50 (Mus musculus [25]): > 100 mg/kg; ED50 (Mus musculus [26]): 37.4 mg/kg; ED50 (Escherichia coli [5]): 1.3 mg/kg; ED50 (Pseudomonas aeruginosa [15]): 20 mg/kg; MIC (Pseudomonas aeruginosa [27]): 0.1 µg/mL (≈ 0.302 µM)
7 | Cc1c(N2CCC3(CCCC3N)C2)c(F)cn2c(=O)c(C(=O)O)cc(C3CC3)c12 (stereo unspecified) | 0.1 µg/mL (≈ 0.25 µM) | 0.2 µg/mL (≈ 0.501 µM) | – | – | – | – | – | 6.2 µg/mL (≈ 15.5 µM) | – | 0.78 µg/mL (≈ 1.95 µM) | 0.05 µg/mL (≈ 0.125 µM) | – | – | MIC (Burkholderia cepacia [28]): 3.1 µg/mL (≈ 7.76 µM); MIC (Burkholderia cepacia [29]): 0.78 µg/mL (≈ 1.95 µM)
8 | Cc1c(N2CCC[C@H](NC3CC3)C2)c(F)cn2c(=O)c(C(=O)O)cc(C3CC3)c12 | 0.1 µg/mL (≈ 0.25 µM) | 0.05 µg/mL (≈ 0.125 µM) | – | – | 0.8 mg/kg | > 5 mg/kg | 0.2 µg/mL (≈ 0.501 µM) | 3.1 µg/mL (≈ 7.76 µM) | 0.78 µg/mL (≈ 1.95 µM) | 0.39 µg/mL (≈ 0.976 µM) | 0.01 µg/mL (≈ 0.025 µM) | 0.02 µg/mL (≈ 0.0501 µM) | 4.3 mg/kg | ED50 (Mus musculus [30]): > 32 mg/kg

— ChEMBL document CHEMBL1132437, “Synthesis and antimicrobial activity of 4H-4-oxoquinolizine derivatives: consequences of structural modification at the C-8 position” (1999)
